How the values were obtained:
[1] = system: anandamide (AEA); experiment: Plasma anandamide; type: in vivo, human; details: for AEA AUC0–24: Day 1; for AEA AUC0–τ: Day 10
Method in brief: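 In a double-blind, placebo-controlled multiple-dose part, healthy adult men and women in groups of eight (six active, two placebo) took oral test compound once daily for 10 days. They fasted at least 8 h before and 1 h after dosing. Plasma anandamide AUCs were taken on Days 1 and 10, with a Day 10/Day 1 ratio. Data are mean (CV%); tmax is median (range).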

[2] = target: T1, FAAH (Homo sapiens, UniProt O00519); experiment: Leukocyte FAAH activity in participants; type: in vivo
T1 sequence (O00519 1-579): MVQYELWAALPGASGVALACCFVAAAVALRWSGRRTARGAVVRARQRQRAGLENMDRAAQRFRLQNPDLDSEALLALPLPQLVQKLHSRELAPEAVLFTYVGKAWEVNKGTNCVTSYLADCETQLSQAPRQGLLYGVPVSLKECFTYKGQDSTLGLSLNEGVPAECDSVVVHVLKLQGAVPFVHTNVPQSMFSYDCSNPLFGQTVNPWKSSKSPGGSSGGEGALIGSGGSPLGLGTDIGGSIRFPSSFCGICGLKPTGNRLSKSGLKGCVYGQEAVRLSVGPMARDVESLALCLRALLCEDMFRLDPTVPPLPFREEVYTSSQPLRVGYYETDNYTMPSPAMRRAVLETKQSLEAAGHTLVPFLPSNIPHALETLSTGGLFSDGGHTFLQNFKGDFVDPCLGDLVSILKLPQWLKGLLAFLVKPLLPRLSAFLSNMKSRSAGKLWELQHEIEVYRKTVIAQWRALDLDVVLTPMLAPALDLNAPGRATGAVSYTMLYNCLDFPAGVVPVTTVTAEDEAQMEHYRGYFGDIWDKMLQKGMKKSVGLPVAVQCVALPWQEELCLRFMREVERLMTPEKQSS
Method in brief: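 Healthy men and women aged 18–55 years (BMI 19–30 kg/m²) took single oral capsule doses of test compound (0.25–100 mg) or matching placebo in a double-blind design. They fasted at least 8 h before and 1 h after dosing. Leukocyte FAAH activity was followed after dosing and expressed as percent inhibition, judged by visual inspection. Values are means of six participants per group.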

CN(C(=O)n1cnc(-c2ccc[n+]([O-])c2)c1)C1CCCCC1 [BIA 10-2474, 3-(1-(cyclohexyl(methyl)carbamoyl)-1H-imidazol-4-yl)pyridine 1-oxide]
AEA Ratio (AUCD10/D1) ([1]; 2.5 mg once daily): 1.27
AEA AUC0–24 ([1]; 2.5 mg once daily): 42.8 (17.1) ng⋅hour/mL
AEA AUC0–τ ([1]; 2.5 mg once daily): 54.2 (9.41) ng⋅hour/mL
AEA Ratio (AUCD10/D1) ([1]; 5 mg once daily): 1.25
AEA AUC0–24 ([1]; 5 mg once daily): 44.9 (23.4) ng⋅hour/mL
AEA AUC0–τ ([1]; 5 mg once daily): 56.3 (17.7) ng⋅hour/mL
AEA Ratio (AUCD10/D1) ([1]; 10 mg once daily): 1.16
AEA AUC0–24 ([1]; 10 mg once daily): 52.2 (19.3) ng⋅hour/mL
AEA AUC0–τ ([1]; 10 mg once daily): 60.8 (17.9) ng⋅hour/mL
AEA Ratio (AUCD10/D1) ([1]; 20 mg once daily): 1.22
AEA AUC0–24 ([1]; 20 mg once daily): 51.2 (19.6) ng⋅hour/mL
AEA AUC0–τ ([1]; 20 mg once daily): 62.8 (21.7) ng⋅hour/mL
BIA 10-2474 plasma exposure giving relevant AEA increases ([1]; achieved with 10 mg/day): around 1,500 ng⋅h/mL
AEA AUC0–t ([1]; single dose 0.25 mg): 27.5 (34.1) ng⋅hour/mL
AEA AUC0–t ([1]; single dose 1.25 mg): 68.0 (13.1) ng⋅hour/mL
AEA AUC0–t ([1]; single dose 2.5 mg): 101 (17.2) ng⋅hour/mL
AEA AUC0–t ([1]; single dose 5 mg): 109 (11.2) ng⋅hour/mL
AEA AUC0–t ([1]; single dose 10 mg): 137 (8.92) ng⋅hour/mL
AEA AUC0–t ([1]; single dose 20 mg): 149 (6.20) ng⋅hour/mL
AEA AUC0–t ([1]; single dose 40 mg): 160 (26.42) ng⋅hour/mL
AEA AUC0–t ([1]; single dose 100 mg): 188 (22.4) ng⋅hour/mL
increase in plasma AEA AUC compared with placebo ([1]; single dose 100 mg): 12.5 fold
return of AEA to baseline ([1]; single doses): > 72 hours post dose
apparent maximum FAAH inhibition ([2]; 5 mg and above, visual inspection): > 97%
duration of FAAH inhibition by more than 90% ([2]; doses above 2.5 mg): at least 72 hours
FAAH activity inhibited ([2]; doses above 2.5 mg, for at least 72 hours): more than 90%
FAAH inhibition ([2]; single dose 0.25 mg, visual inspection): more than 50%

— PMC9292215 (Clinical Pharmacology and Therapeutics, 2021)
